Source: PubChem BioAssay AID504509 (Southern Research Specialized Biocontainment Screening …, 2011)
Activity calls are given as the source filed them.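 The calls were made as follows: active = cell viability under 70% at any tested concentration, a measure not printed in our tables; inactive = the rest.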

These compounds were tested on HEp-2 viability, luminescence, cytotoxicity counter-screen (assay: HEp-2 cell cytotoxicity, dose response, cytotoxicity control for RSV inhibitor project, HEp-2 cells, synthesized compounds, set 6 (AID 504509)).
In short: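 Test system: uninfected HEp-2 human cells, cytotoxicity counter-screen; quantity: 10,595 HEp-2 cells per well; timing: compound exposure of 6 days at 37 °C; measured by: CellTiter-Glo luminescence reporting cellular ATP; read-out basis: CC50 from % viability versus untreated-cell median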

Row | SMILES | CC50
1 | Cc1ccc(C)c(NC(=O)[C@@H]2CCCN2S(=O)(=O)c2cccc3cccnc23)c1 | 50.4 µM
2 | O=C(O)C1CC=CCC1C(=O)Nc1ccc(S(=O)(=O)N2CCCc3ccccc32)cc1 (configuration not stated) | 33 µM
3 | Cc1cccc(C)c1NC(=O)[C@@H]1CCCN1S(=O)(=O)c1cccc2cccnc12 | > 50 µM (inactive)
4 | COc1ccccc1CNC(=O)C1CCN(S(=O)(=O)c2cccc3cccnc23)CC1 | > 50 µM (inactive)
5 | Cc1ccc(C(C)C)cc1NC(=O)[C@@H]1CCCN1S(=O)(=O)c1cccc2cccnc12 | 8.26 µM
6 | COCCCNC(=O)c1ccc(Cn2c(=O)c3ccccc3n(Cc3ccccc3)c2=O)cc1 | > 50 µM (inactive)
7 | COc1cccc(CNC(=O)C2CCN(S(=O)(=O)c3cccc4nonc34)CC2)c1 | > 50 µM (inactive)
8 | COc1ccccc1CNC(=O)C1CCN(Cc2cccc3nonc23)CC1 | > 50 µM (inactive)
9 | COc1ccccc1CNC(=O)[C@@H]1CCCN1S(=O)(=O)c1cccc2cccnc12 | > 50 µM (inactive)
10 | Cc1ccc(C(F)(F)F)cc1NC(=O)[C@@H]1CCCN1S(=O)(=O)c1cccc2cccnc12 | 6.92 µM
11 | COc1ccccc1CNC(=O)C1CCN(S(=O)(=O)c2ccccc2)CC1 | > 50 µM (inactive)
12 | COCCNC(=O)c1ccc(Cn2c(=O)c3ccccc3n(Cc3ccc(C)cc3)c2=O)cc1 | > 50 µM (inactive)
13 | COc1ccccc1NCC(=O)Nc1cc(S(=O)(=O)N2CCOCC2)ccc1N1CCOCC1 | > 50 µM (inactive)
14 | Cc1ccc(Cl)cc1NC(=O)[C@@H]1CCCN1S(=O)(=O)c1cccc2cccnc12 | 9.59 µM
15 | COc1ccccc1CNC(=O)C1CCN(S(=O)(=O)c2cccc3nonc23)CC1 | > 50 µM (inactive)
16 | Cc1ccc(Cl)c(NC(=O)[C@@H]2CCCN2S(=O)(=O)c2cccc3cccnc23)c1 | 9.83 µM
17 | Cc1ccc(C(C)(C)C)cc1NC(=O)[C@@H]1CCCN1S(=O)(=O)c1cccc2cccnc12 | 7.18 µM
